The term IC50 denotes the midpoint of a concentration-inhibition curve.

In experiment [1] the test system is A549. Put plainly: Cytotoxicity against human A549 cells assessed as growth inhibition at 10 uM after 72 hrs by MTT based WST-8 assay. The conditions noted are these: A549, 72 h, read-out: GI. The format is functional. A digest of the protocol: (§1)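 Single-concentration screen at 10 μM. Cells in RPMI1640 with 10% FBS were seeded at 5.0×10^3 cells/well, adhered for 4 h, then exposed for 72 h at 37 °C, 5% CO2. Medium was removed and WST-8 reagent added for 1.5 h. Absorbance was read at 450 nm with 650 nm correction and growth was expressed as percentage of vehicle-control absorbance.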
In general terms: Tetrazolium dyes change colour on reduction, which living cells bring about.

The test system of experiment [2] is MDA-MB-231. The experiment in a line: Cytotoxicity against human MDA-MB-231 cells assessed as growth inhibition at 10 uM after 72 hrs by MTT based WST-8 assay. The conditions noted are these: MDA-MB-231, 72 h, read-out: GI. The format is functional. A digest of the protocol:
as §1

Experiment [3] deals with A549. Put plainly: Cytotoxicity against human A549 cells assessed as growth inhibition after 72 hrs by MTT based WST-8 assay. Type of experiment: functional, cell-based. The settings on record: A549, 72 h. A digest of the protocol: (§2)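 Cells in RPMI1640 with 10% FBS were seeded at 5.0×10^3 cells/well and left to adhere for 4 h at 37 °C, 5% CO2. Compound was then added for 72 h. Medium was removed and WST-8 reagent (stock: 5 mM WST-8, 0.2 mM 1-methoxyphenazinium salt, 150 mM NaCl) was added for 1.5 h at 37 °C. A450 was read with 650 nm correction. IC50 was taken from concentration–response curves as % of vehicle-control absorbance.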

The subject of experiment [4] is MDA-MB-231. The experiment in a line: Cytotoxicity against human MDA-MB-231 cells assessed as growth inhibition after 72 hrs by MTT based WST-8 assay. The format is functional, cell-based. The settings on record: MDA-MB-231, 72 h. The method in brief:
as §2

In the case of `O=C(Nc1ccc(Oc2ccc(-c3ncc[nH]3)cc2)cc1)Nc1cc(Br)cc(C(F)(F)F)c1`, the inhibition of growth at 10 µM in the experiment on A549 [1] was 44.1%; with MDA-MB-231 [2] it was -13.6%.
`O=C(Nc1ccc(Oc2ccc(-c3ncc[nH]3)cc2)cc1)Nc1ccc(F)c(C(F)(F)F)c1`: in the experiment on A549 [3], the half-inhibitory concentration (IC50) came out at 10.5 µM. In addition, the inhibition of growth at 10 µM in the experiment on A549 [1] turned out to be 63.3%; in the experiment with MDA-MB-231 [2], 26.6%.
Take `O=C(Nc1ccc(Oc2ccc(-c3ncc[nH]3)cc2)cc1)Nc1cccc(C(F)(F)F)c1`: the results for the inhibition of growth at 10 µM with A549 [1] and in the experiment on MDA-MB-231 [2] were 30% and 28.1%, respectively.
Turning to `O=C(Nc1ccc(Oc2ccc(-c3ncc[nH]3)cc2)cc1)Nc1cc(C(F)(F)F)ccc1Cl`, the inhibition of growth at 10 µM with A549 [1] came to 22.3%; with MDA-MB-231 [2], 32.3%.
In the case of `O=C(Nc1ccc(Oc2ccc(-c3nccs3)cc2)cc1)Nc1ccc(Cl)c([N+](=O)[O-])c1`, the IC50 was 3.89 µM in the experiment on A549 [3] and 6.87 µM in the experiment with MDA-MB-231 [4]. Moreover, the inhibition of growth at 10 µM was 77.1% in the experiment with A549 [1] and 72.8% in the experiment on MDA-MB-231 [2].
For `O=C(Nc1ccc(Oc2ccc(-c3ncc[nH]3)cc2)cc1)Nc1ccc(Cl)c(C(F)(F)F)c1`, the half-inhibitory concentration (IC50) in the experiment with A549 [3] amounted to 7.09 µM. The inhibition of growth at 10 µM with A549 [1] stood at 67.9%; with MDA-MB-231 [2] it was 38.1%.
For `O=C(Nc1ccc(Cl)cc1)Nc1ccc(Oc2ccc(-c3ncc[nH]3)cc2)cc1`, the inhibition of growth at 10 µM came to 8.86% with A549 [1] and 47.6% in the experiment with MDA-MB-231 [2].
Turning to `O=C(Nc1ccc(Oc2ccc(-c3nccs3)cc2)cc1)Nc1ccc(Cl)c(C(F)(F)F)c1`, the results for the IC50 in the experiment on A549 [3] and in the experiment with MDA-MB-231 [4] were 3.81 µM and 6.06 µM, respectively. Further, the inhibition of growth at 10 µM came out at 77.6% with A549 [1] and 69.6% in the experiment with MDA-MB-231 [2].
As to `Cc1ccc(NC(=O)Nc2ccc(Oc3ccc(-c4ncc[nH]4)cc3)cc2)cc1`, the inhibition of growth at 10 µM with A549 [1] was found to be 24.6%; in the experiment with MDA-MB-231 [2] it was 49.3%.
Turning to `O=C(Nc1ccc(Oc2ccc(-c3ncc[nH]3)cc2)cc1)Nc1ccc(Cl)c([N+](=O)[O-])c1`, the values for the inhibition of growth at 10 µM in the experiment with A549 [1] and with MDA-MB-231 [2] were 12.4% and 3.36%, respectively.
For `O=C(Nc1ccc(Oc2ccc(-c3nccs3)cc2)cc1)Nc1ccc(F)c(C(F)(F)F)c1`, the results for the half-inhibitory concentration (IC50) in the experiment on A549 [3] and in the experiment with MDA-MB-231 [4] were 4.98 µM and 8.66 µM, respectively. For the same compound, the inhibition of growth at 10 µM with A549 [1] worked out at 76.4%; in the experiment on MDA-MB-231 [2], 71.8%.
Take `COC(=O)c1sccc1NC(=O)Nc1ccc(Oc2ccc(-c3ncc[nH]3)cc2)cc1`: the values for the inhibition of growth at 10 µM with A549 [1] and in the experiment with MDA-MB-231 [2] were 2.34% and -1.46%, respectively.
With `O=C(Nc1ccc(Oc2ccc(-c3nccs3)cc2)cc1)Nc1cc(Br)cc(C(F)(F)F)c1`, the IC50 with A549 [3] is 2.71 µM; in the experiment on MDA-MB-231 [4], 4.19 µM. The inhibition of growth at 10 µM in the experiment with A549 [1] was 81.7%; in the experiment on MDA-MB-231 [2] it was 72.8%.
Regarding `O=C(Nc1ccc(Oc2ccc(-c3nccs3)cc2)cc1)Nc1cc(C(F)(F)F)ccc1Cl`, the 50% inhibitory concentration (IC50) in the experiment with A549 [3] worked out at 7.04 µM; in the experiment on MDA-MB-231 [4] it was 8.9 µM. In addition, the inhibition of growth at 10 µM in the experiment with A549 [1] turned out to be 75.5%; with MDA-MB-231 [2] it was 60.4%.
In the case of `O=C(Nc1ccc(Oc2ccc(-c3nccs3)cc2)cc1)Nc1cccc(C(F)(F)F)c1`, the concentration for half-maximal inhibition (IC50) was 5.56 µM with A549 [3] and 9.55 µM in the experiment with MDA-MB-231 [4]. The inhibition of growth at 10 µM with A549 [1] was determined as 71.5%; in the experiment with MDA-MB-231 [2] it was 64.1%.
As for `Cc1ccc(NC(=O)Nc2ccc(Oc3ccc(-c4nccs4)cc3)cc2)cc1`, the results for the inhibition of growth at 10 µM in the experiment with A549 [1] and with MDA-MB-231 [2] were 15.6% and 22.8%, respectively.
On to `O=C(Nc1ccc(Oc2ccc(-c3ncc[nH]3)cc2)cc1)Nc1ccc(F)c(Cl)c1`, for which the results for the inhibition of growth at 10 µM in the experiment with A549 [1] and in the experiment with MDA-MB-231 [2] were 14.6% and 4.2%, respectively.
For `O=C(Nc1ccccc1)Nc1ccc(Oc2ccc(-c3ncc[nH]3)cc2)cc1`, in that order: 7.09% and 11.4%.
`O=C(Nc1ccc(Cl)cc1)Nc1ccc(Oc2ccc(-c3nccs3)cc2)cc1`: the inhibition of growth at 10 µM in the experiment with A549 [1] is 17.7%; in the experiment on MDA-MB-231 [2], 32.5%.
With `COC(=O)c1sccc1NC(=O)Nc1ccc(Oc2ccc(-c3nccs3)cc2)cc1`, the inhibition of growth at 10 µM in the experiment on A549 [1] was found to be 6.78%; with MDA-MB-231 [2], 11%.
Turning to `O=C(Nc1ccc(Oc2ccc(-c3nccs3)cc2)cc1)Nc1ccc(F)c(Cl)c1`, the values for the inhibition of growth at 10 µM in the experiment on A549 [1] and in the experiment with MDA-MB-231 [2] were 37.3% and 43.9%, respectively.
For `CNC(=O)c1cc(Oc2ccc(NC(=O)Nc3ccc(Cl)c(C(F)(F)F)c3)cc2)ccn1` [SORAFENIB], the IC50 in the experiment with A549 [3] is 5.21 µM; with MDA-MB-231 [4], 7.62 µM. The results for the inhibition of growth at 10 µM with A549 [1] and in the experiment with MDA-MB-231 [2] were 81.2% and 79.6%, respectively.

The values are drawn from ChEMBL document CHEMBL1165866, “Design, synthesis, and in vitro antitumor evaluation of novel diaryl ureas derivatives” (Eur J Med Chem, 2010).
